Experimental data as given in BindingDB's records for doi:10.1016/j.bmcl.2018.04.005 (Shanghai Institute of Materia Medica, 2018).

Target: T1, Sortase family protein (Staphylococcus aureus, UniProt Q9S446)
T1 sequence (Q9S446 whole entry): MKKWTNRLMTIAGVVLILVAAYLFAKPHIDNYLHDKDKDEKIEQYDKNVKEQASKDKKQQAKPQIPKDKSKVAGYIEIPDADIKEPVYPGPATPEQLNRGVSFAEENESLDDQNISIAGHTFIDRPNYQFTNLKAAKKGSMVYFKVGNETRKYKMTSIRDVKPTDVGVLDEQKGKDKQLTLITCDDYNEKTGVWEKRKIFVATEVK
Test: Inhibition of Staphylococcus aureus SrtA deltaN24 mutant assessed as decrease in transpeptidation of IsdA (64 to 323 residues) incubated for 1.25 hrs in presence of NH2-Gly3 nucleophile by SDS-PAGE method
Outline: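 Recombinant, affinity-purified IsdA64-323 (a natural SrtA substrate from S. aureus) is incubated with purified SrtAΔN24 and NH2-Gly3 nucleophile, with or without test compound. Cleavage at the sorting signal gives the transpeptidation product, which is resolved by SDS-PAGE. Inhibition is judged from partial or complete blockade of product formation. Used as a counter-screen against FRET false positives.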

CC(C)=CC[C@H](O)c1cc(O)c2c(c1O)C(=O)C=CC2=O
IC50: 5 µM

CC(C)C=CC(=O)c1cc(O)c2c(O)ccc(O)c2c1O [5,8-Dihydroxy-2-(1-hydroxy-4-methyl-pent-3-enyl)-[1,4]naphthoquinone]
IC50: 5 µM
